From ChEMBL document CHEMBL3875213, “Quinolines: Microwave-assisted synthesis and their antifungal, anticancer and radical scavenger properties” (Bioorg Med Chem, 2017)
Converted amounts (≈) assume the structure as drawn. The source made the active and inactive calls. The calls are words filed in the database; no cut-off is given here.

How the values were obtained:
Candida albicans [1] = experiment: Growth inhibition of Candida albicans ATCC 10231 at 250 ug/ml incubated for 48 hrs under dark condition by broth microdilution assay relative to amphotericin B; format: functional; conditions: ATCC 10231, 48 h, read-out: GI
Summary of the method: (§1)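 Yeast broth microdilution (CLSI M27-A3), RPMI-1640, inoculum 1-5 x 10^3 CFU/mL, DMSO ≤1%, 48 h at 30 °C in a moist, dark chamber. […]. Triplicate; amphotericin B as positive control.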

Candida albicans [2] = experiment: Growth inhibition of Candida albicans ATCC 10231 at 7.81 ug/ml incubated for 48 hrs under dark condition by broth microdilution assay relative to amphotericin B; format: functional; conditions: ATCC 10231, 48 h, read-out: GI; summary of the method: as §1
[3] = Antifungal activity against Cryptococcus neoformans ATCC 32264 incubated for 48 hrs under dark condition by broth microdilution assay; format: functional
Summary of the method: (§2)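 Broth microdilution per CLSI M27-A3 in RPMI-1640. Inocula adjusted to 1-5 x 10^3 CFU/mL. Stocks in DMSO (≤1%), final 3.9-250.0 µg/mL. Incubated 48 h at 30 °C in a moist, dark chamber, read at OD 405. % inhibition computed from growth and sterility control wells, run in triplicate. MIC80/MIC50 taken from four-parameter logistic concentration-response curves; amphotericin B as positive control.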

[4] = Antioxidant activity assessed as DPPH radical scavenging activity at 160 uM incubated for 30 mins under dark condition; format: functional
Summary of the method: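 Compound at 160 µM incubated with 100 µM DPPH in ethanolic medium, stirred in the dark for 30 min, read at 517 nm. Resveratrol as positive control. Three independent experiments, each in triplicate.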

[5] = Selectivity index, ratio of IC50 for human CCD-19Lu cells to IC50 for human Hep2C cells; format: functional
Summary of the method: (§3)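 Selectivity index equals IC50 in non-tumour CCD 19-Lu lung fibroblasts divided by IC50 in the tumour line. Both IC50s come from the 24 h MTT assay (read at 540 nm) over 1.0-1,000 µg/mL.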

[6] = Antioxidant activity assessed as fluorescent light-induced superoxide anion scavenging activity incubated for 10 mins by nitroblue tetrazolium dye based assay; format: functional
Summary of the method: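 Riboflavin/light superoxide system: 50 mM phosphate pH 7.8, 13 mM L-methionine, 75 µM NBT, 100 µM EDTA, 2 µM riboflavin, compound 0-200 µg/mL. Fluorescent light for 10 min at 25 °C, dark controls, scavenging measured at 575 nm. Resveratrol as reference.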

Candida albicans [7] = experiment: Antifungal activity against Candida albicans ATCC 10231 incubated for 48 hrs under dark condition by broth microdilution assay; format: functional; conditions: ATCC 10231, 48 h; summary of the method: as §2
Candida albicans [8] = experiment: Growth inhibition of Candida albicans ATCC 10231 at 125 ug/ml incubated for 48 hrs under dark condition by broth microdilution assay relative to amphotericin B; format: functional; conditions: ATCC 10231, 48 h, read-out: GI; summary of the method: as §1
[9] = Antioxidant activity assessed as DPPH radical scavenging activity incubated for 30 mins under dark condition; format: functional
Summary of the method: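 DPPH (100 µM) in ethanolic medium, stirred 30 min in the dark, absorbance at 517 nm. Compound varied from 0 to 160 µg/mL to find the concentration scavenging 50% of radicals. Three independent experiments, each in triplicate.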

Candida albicans [10] = experiment: Growth inhibition of Candida albicans ATCC 10231 at 3.9 ug/ml incubated for 48 hrs under dark condition by broth microdilution assay relative to amphotericin B; format: functional; conditions: ATCC 10231, 48 h, read-out: GI; summary of the method: as §1
Candida albicans [11] = experiment: Growth inhibition of Candida albicans ATCC 10231 at 62.5 ug/ml incubated for 48 hrs under dark condition by broth microdilution assay relative to amphotericin B; format: functional; conditions: ATCC 10231, 48 h, read-out: GI; summary of the method: as §1
NCI-H226 = experiment: Selectivity index, ratio of IC50 for human CCD-19Lu cells to IC50 for human NCI-H226 cells; format: functional; summary of the method: as §3
Candida albicans [12] = experiment: Growth inhibition of Candida albicans ATCC 10231 at 31.25 ug/ml incubated for 48 hrs under dark condition by broth microdilution assay relative to amphotericin B; format: functional; conditions: ATCC 10231, 48 h, read-out: GI; summary of the method: as §1
Candida albicans [13] = experiment: Growth inhibition of Candida albicans ATCC 10231 at 15.62 ug/ml incubated for 48 hrs under dark condition by broth microdilution assay relative to amphotericin B; format: functional; conditions: ATCC 10231, 48 h, read-out: GI; summary of the method: as §1
[14] = Antiproliferative activity against human NCI-H226 cells harboring TP53 mutant after 24 hrs by MTT assay; format: functional, cell-based; conditions: NCI-H226, 24 h
Summary of the method: (§4)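 Cells grown in medium with 10% foetal bovine serum and 1% L-glutamine at 37 °C, 5% CO2, seeded at 1 x 10^5 cells/well. Exposed to compound at 1.0-1,000 µg/mL for 24 h. MTT added, absorbance read at 540 nm 3 h later. IC50 obtained by non-linear regression of viability data.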

[15] = Antiproliferative activity against human CCD-19Lu cells after 24 hrs by MTT assay; format: cell-based; summary of the method: as §4
[16] = Antiproliferative activity against human Hep2C cells after 24 hrs by MTT assay; format: functional, cell-based; summary of the method: as §4
[17] = Selectivity index, ratio of IC50 for human CCD-19Lu cells to IC50 for human TOV21G cells; format: functional; summary of the method: as §3
[18] = Antiproliferative activity against human TOV21G harboring wild type TP53 cells after 24 hrs by MTT assay; format: functional, cell-based; summary of the method: as §4
[19] = Antioxidant activity assessed as fluorescent light-induced superoxide anion scavenging activity at 160 uM incubated for 10 mins by nitroblue tetrazolium dye based assay; format: functional
Summary of the method: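 Superoxide generated photochemically in 50 mM phosphate buffer pH 7.8 with 13 mM L-methionine, 75 µM nitroblue tetrazolium, 100 µM EDTA and 2 µM riboflavin. Compound at 160 µM. 10 min at 25 °C under fluorescent light; dark controls. Read at 575 nm. Resveratrol as positive control; three independent experiments in triplicate.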

[20] = Potency index, ratio of resveratrol SC50 to compound SC50 for fluorescent light-induced superoxide anion scavenging activity

Compound	MIC50 [3] [µg/mL]	MIC80 [3] [µg/mL]	MIC50 (Candida albicans [7]) [µg/mL]	MIC80 (Candida albicans [7]) [µg/mL]	inhibition of growth at 250 µg/mL (Candida albicans [1]) [%]	inhibition of growth at 7.81 µg/mL (Candida albicans [2]) [%]	Activity [4] [%]	Ratio IC50 [5]	SC50 [6] [µM]	inhibition of growth at 125 µg/mL (Candida albicans [8]) [%]	SC50 [9] [µM]	inhibition of growth at 3.9 µg/mL (Candida albicans [10]) [%]	inhibition of growth at 62.5 µg/mL (Candida albicans [11]) [%]	Ratio IC50 (NCI-H226)	inhibition of growth at 31.25 µg/mL (Candida albicans [12]) [%]	inhibition of growth at 15.62 µg/mL (Candida albicans [13]) [%]	IC50 [14] [µM]	IC50 [15] [µM]	IC50 [16] [µM]	Activity [19]	other results
COc1ccc2nc(-c3ccccc3)cc(-c3ccccc3)c2c1	250 (≈ 803 µM)	250 (≈ 803 µM)	250 (≈ 803 µM)	> 250	57.2	0	45 to 55	1	> 250	20.9	168	0	12.2	16	8.43	4	57	925	496	–	Ratio IC50 [17]: 8; IC50 [18]: 110 µM
Brc1ccc2nc(C3CCCCC3)cc(-c3ccccc3)c2c1	250 (≈ 682 µM)	> 250	250 (≈ 682 µM)	> 250	37.2	0	45 to 55	–	> 250	11.3	118	0	3.29	5	1.49	0	91	490	–	Active	–
c1ccc(-c2cc(-c3ccccc3)c3c4c(ccc3n2)OCO4)cc1	31.2 (≈ 95.9 µM)	250 (≈ 768 µM)	> 250	> 250	24.2	0	–	0	–	13.5	–	0	8.77	8	5.74	3.62	40	354	951	Active	–
O=[N+]([O-])c1ccc2c(-c3ccccc3)cc(-c3ccccc3)nc2c1	125 (≈ 383 µM)	> 250	250 (≈ 766 µM)	> 250	54.8	4.97	–	–	–	38.5	–	3.42	19.8	–	10.6	7.07	559	–	–	–	–
Brc1ccc2nc(-c3ccco3)cc(-c3ccccc3)c2c1	62.5 (≈ 178 µM)	250 (≈ 714 µM)	62.5 (≈ 178 µM)	125 (≈ 357 µM)	83.3	4.37	45 to 55	6	> 250	43.2	82.7	1.75	21.5	21	13.1	8.68	30	631	102	–	Activity [3]: Dose-dependent effect; Ratio IC50 [17]: 0; IC50 [18]: 877 µM
COc1cc(-c2cc(-c3ccccc3)c3cc(Br)ccc3n2)cc(OC)c1OC	62.5 (≈ 139 µM)	250 (≈ 555 µM)	125 (≈ 278 µM)	250 (≈ 555 µM)	82.7	2.99	–	–	> 250	52.9	428	0	20.8	1	12.9	7.32	61	104	–	–	Ratio IC50 [17]: 0; IC50 [18]: 493 µM

Now from value to compound, other results behind:

MIC50 [3] [µg/mL]	MIC80 [3] [µg/mL]	MIC50 (Candida albicans [7]) [µg/mL]	MIC80 (Candida albicans [7]) [µg/mL]	Compound	inhibition of growth at 250 µg/mL (Candida albicans [1]) [%]	inhibition of growth at 7.81 µg/mL (Candida albicans [2]) [%]	Activity [4] [%]	Ratio IC50 [5]	SC50 [6] [µM]	inhibition of growth at 125 µg/mL (Candida albicans [8]) [%]	SC50 [9] [µM]	inhibition of growth at 3.9 µg/mL (Candida albicans [10]) [%]	inhibition of growth at 62.5 µg/mL (Candida albicans [11]) [%]	Ratio IC50 (NCI-H226)	inhibition of growth at 31.25 µg/mL (Candida albicans [12]) [%]	inhibition of growth at 15.62 µg/mL (Candida albicans [13]) [%]	IC50 [14] [µM]	IC50 [15] [µM]	IC50 [16] [µM]	Activity [19]	other results
250 (≈ 633 µM)	> 250	250 (≈ 633 µM)	> 250	Clc1ccc(-c2cc(-c3ccccc3)c3cc(Br)ccc3n2)cc1	50.5	0	45 to 55	1	> 250	24.7	180	0	9.38	356	6.78	6.88	1.58	528	269	–	–
62.5 (≈ 166 µM)	250 (≈ 664 µM)	62.5 (≈ 166 µM)	125 (≈ 332 µM)	Oc1ccc(-c2cc(-c3ccccc3)c3cc(Br)ccc3n2)cc1	45.8	3.56	–	0	–	21.2	–	2.41	9.63	13	6.17	4.5	8	104	105	Active	–
> 250	> 250	> 250	> 250	O=[N+]([O-])c1cccc(-c2cc(-c3ccccc3)c3cc(Br)ccc3n2)c1	9.14	0	35 to 40	–	–	5.11	–	0	4.99	–	4.86	3.43	8.5	–	–	–	–
> 250	> 250	> 250	> 250	N#Cc1ccc(-c2cc(-c3ccccc3)c3cc(Br)ccc3n2)cc1	5.75	0	–	–	–	4.86	–	0	2.54	–	2.44	0	–	–	98.8	Active	–
> 250	> 250	> 250	> 250	Oc1cccc(-c2cc(-c3ccccc3)c3cc(Br)ccc3n2)c1	40.9	3.15	–	–	121	20.2	> 250	–	11.2	–	7.61	4.08	–	–	–	Active	Ratio [20]: 2
15.6 (≈ 41.2 µM)	> 250	> 250	> 250	Fc1ccc(-c2cc(-c3ccccc3)c3cc(Br)ccc3n2)cc1	17.2	1.37	–	–	–	6.09	–	0.19	4.13	–	4.35	4.24	–	–	5	Active	IC50 [18]: 570 µM
